Data published in ChEMBL document CHEMBL4004783, “Penicisulfuranols A-F, Alkaloids from the Mangrove Endophytic Fungus Penicillium janthinellum HDN13-309” (J Nat Prod, 2017).
Structures can show the parent of a compound that is named as a salt.

What was measured:
HL-60 = experiment: Cytotoxicity against human HL60 cells assessed as reduction in cell viability by MTT assay; format: functional, cell-based
Summary of the method: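 HL-60 human promyelocytic leukemia cells; viability read by MTT method; IC50 values reported.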

HeLa = experiment: Cytotoxicity against human HeLa cells assessed as reduction in cell viability by SRB assay; format: functional, cell-based
Summary of the method: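 HeLa human cervical carcinoma cells; cell growth read by sulforhodamine B (SRB) method; IC50 values reported.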

| Structure (SMILES) | IC50 (HL-60) [nM] | IC50 (HeLa) [nM] |
| --- | --- | --- |
| COc1ccc2c(c1OC)O[C@]1(C(=O)N3O[C@H]4[C@H](O)C=C[C@@H](O)[C@@]4(O)C[C@@]3(SC)C(=O)N1C)[C@@H]2SC | > 30000 | > 30000 |
| COc1ccc2c(c1OC)O[C@]13C(=O)N4O[C@H]5[C@H](O)C=C[C@@H](O)[C@@]5(O)C[C@@]4(SSS[C@H]21)C(=O)N3C | 1200 | 300 |
| COc1ccc2c(c1OC)O[C@]13C(=O)N4O[C@H]5[C@H](O)C=C[C@@H](Cl)[C@@]5(O)C[C@@]4(SS[C@H]21)C(=O)N3C | 100 | 500 |
| COc1ccc2c(c1OC)O[C@]1(C(=O)N3O[C@H]4[C@H](O)C=C[C@@H](Cl)[C@@]4(O)C[C@@]3(SC)C(=O)N1C)[C@@H]2SC | > 30000 | > 30000 |
| COc1ccc2c(c1OC)O[C@]13C(=O)N4O[C@H]5[C@H](O)C=C[C@@H](O)[C@@]5(O)C[C@@]4(SS[C@H]21)C(=O)N3C | 1600 | 3900 |
| COc1cccc2c1O[C@]1(C(=O)N3O[C@H]4[C@H](O)C=C[C@@H](O)[C@@]4(O)C[C@@]3(SC)C(=O)N1C)[C@@H]2SC | > 30000 | > 30000 |
| COc1cccc2c1C(=O)c1c(O)c3c(c(O)c1C2=O)C[C@@](O)(C(=O)CO)C[C@@H]3O[C@H]1C[C@H](N)[C@H](O)[C@H](C)O1 [DOXORUBICIN HYDROCHLORIDE] |  | 500 |
